According to ChEMBL document CHEMBL4325902, “Design, synthesis and biological evaluation of novel, orally bioavailable pyrimidine-fused heterocycles as influenza PB2 inhibitors” (Eur J Med Chem, 2019):

Key:
[1] = Cytotoxicity against MDCK cells assessed as reduction in cell viability after 5 days by CCK-8 assay; format: cell-based, Canis lupus familiaris; settings: dog
Method in brief: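 MDCK cells seeded at 2×10^3 per well and grown overnight at 37°C, 5% CO2. Diluted compound (0.5% DMSO final) added without virus, then 5 days at 37°C. Viability read by CCK-8. CC50 is the concentration cutting viability to 50% of control, from a dose-response fit.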

[2] = AUC in CD-1 mouse at 10 mg/kg, po; format: ADME, organism-based; settings: in vivo
Method in brief: (§1)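 Male CD-1 mice, n=3 per dose, values are cohort means. Dosed 1 mg/kg iv and 10 mg/kg po, each in 20% Solutol in water. Reported parameters are Cl, T1/2, Vd, AUC, Cmax, Tmax and %F.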

[3] = Half life in human liver microsomes at 1 uM preincubated for 10 mins followed by NADPH addition measured up to 60 mins by LC/MS/MS analysis; format: ADME, Microsome
Method in brief: (§2)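 Test compound at 1 µM with 0.5 mg/mL liver microsomal protein (CD-1 mouse, SD rat or human) in 100 mM potassium phosphate, pH 7.4. Preincubated 10 min at 37°C, then started with NADPH (1 mM generating system). Sampled at 0–60 min and stopped with cold acetonitrile containing internal standards. Compound loss gave T1/2. A no-NADPH control ran 60 min.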

[4] = AUC in CD-1 mouse at 1 mg/kg, iv; format: ADME, organism-based; settings: in vivo; method in brief: as §1
[5] = Half life in CD-1 mouse liver microsomes at 1 uM preincubated for 10 mins followed by NADPH addition measured up to 60 mins by LC/MS/MS analysis; format: ADME, Microsome; method in brief: as §2
[6] = Half life in Sprague-Dawley rat liver microsomes at 1 uM preincubated for 10 mins followed by NADPH addition measured up to 60 mins by LC/MS/MS analysis; format: ADME, Microsome; method in brief: as §2
[7] = Volume of distribution in CD-1 mouse at 1 mg/kg, iv; format: ADME, organism-based; settings: in vivo; method in brief: as §1
[8] = Cmax in CD-1 mouse at 10 mg/kg, po; format: ADME, organism-based; parameters: dose 10 mg/kg, route oral; settings: in vivo; method in brief: as §1
[9] = Clearance in CD-1 mouse at 1 mg/kg, iv; format: ADME, organism-based; settings: in vivo; method in brief: as §1
[10] = Oral bioavailability in CD-1 mouse at 10 mg/kg; format: ADME, organism-based; settings: in vivo; method in brief: as §1
[11] = Tmax in CD-1 mouse at 10 mg/kg, po; format: ADME, organism-based; settings: in vivo; method in brief: as §1
[12] = Half life in CD-1 mouse at 1 mg/kg, iv; format: ADME, organism-based; settings: in vivo; method in brief: as §1
[13] = Volume of distribution in CD-1 mouse at 0.5 mg/kg, iv; format: ADME, organism-based; settings: in vivo
Method in brief: (§3)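 Male CD-1 mice, n=3 per dose, values are cohort means. Cassette PK: 0.5 mg/kg iv and 1 mg/kg po, both in 20% Solutol in water. Reported parameters are clearance, T1/2, Vd, AUC, Cmax, Tmax and %F.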

[14] = Half life in CD-1 mouse at 0.5 mg/kg, iv; format: ADME, organism-based; settings: in vivo; method in brief: as §3
[15] = Cmax in CD-1 mouse at 1 mg/kg, po; format: ADME, organism-based; parameters: dose 1 mg/kg, route oral; settings: in vivo; method in brief: as §3
[16] = Oral bioavailability in CD-1 mouse at 1 mg/kg; format: ADME, organism-based; settings: in vivo; method in brief: as §3
[17] = Clearance in CD-1 mouse at 0.5 mg/kg, iv; format: ADME, organism-based; settings: in vivo; method in brief: as §3
[18] = AUC in CD-1 mouse at 0.5 mg/kg, iv; format: ADME, organism-based; settings: in vivo; method in brief: as §3
[19] = Tmax in CD-1 mouse at 1 mg/kg, po; format: ADME, organism-based; settings: in vivo; method in brief: as §3
[20] = AUC in CD-1 mouse at 1 mg/kg, po; format: ADME, organism-based; settings: in vivo; method in brief: as §3

With O=C(O)[C@H]1C2CCC(CC2)[C@@H]1Nc1nc(-c2c[nH]c3ncc(F)cc23)nc2c1CS(=O)(=O)C2 the CC50 at 120 h [1] was > 50 µM.

In the case of O=C(O)[C@H]1C2CCC(CC2)[C@@H]1n1ccc2cnc(-c3c[nH]c4ncc(F)cc34)nc21, the CC50 at 120 h [1] is reported as 4 µM.

Work on O=C(O)[C@H]1C2CCC(CC2)[C@@H]1Nc1nc(-c2c[nH]c3ccc(F)cc23)ncc1F yielded a CC50 at 120 h [1] of 10 µM.

With O=C(O)[C@H]1C2CCC(CC2)[C@@H]1Nc1nc(-c2c[nH]c3ncc(F)cc23)nc2cc(F)cnc12 the CC50 at 120 h [1] was 1.4 µM.

For N#Cc1csc2c(N[C@H]3C4CCC(CC4)[C@@H]3C(=O)O)nc(-c3c[nH]c4ncc(F)cc34)nc12, the CC50 at 120 h [1] was 0.7 µM.

Cc1cccc2nc(N[C@H]3C4CCC(CC4)[C@@H]3C(=O)O)nc(-c3c[nH]c4ncc(F)cc34)c12 gave a CC50 at 120 h [1] of 2.1 µM.

For O=C(O)[C@H]1C2CCC(CC2)[C@@H]1Nc1nc(-c2c[nH]c3ncc(F)cc23)nc2cccc(F)c12, the CC50 at 120 h [1] was 1.8 µM.

For O=C(O)[C@H]1C2CCC(CC2)[C@@H]1Nc1nc(-c2c[nH]c3ncc(F)cc23)nc2[nH]ccc12, the CC50 at 120 h [1] was 15 µM.

O=C(O)[C@H]1C2CCC(CC2)[C@@H]1Nc1nc(-c2c[nH]c3ncc(F)cc23)nc2c1CCC2 showed a CC50 at 120 h [1] of 10 µM.

For O=C(O)[C@H]1C2CCC(CC2)[C@@H]1Nc1nc(-c2c[nH]c3ncc(F)cc23)ncc1F [PIMODIVIR], the AUC [2] was 13.4 µM·h, the half-life at 1 µM [3] was > 2.42 h and the AUC [4] was 1.36 µM·h. For the same compound, the half-life at 1 µM [5] was > 2.42 h, the half-life at 1 µM [6] was > 2.42 h and the Vd [7] was 7.1 L/kg. For the same compound, the Cmax [8] was 2050 nM, the CC50 at 120 h [1] was 12 µM and the clearance [9] was 30.9 mL/min/kg. For the same compound, the bioavailability [10] was 100%, the Tmax [11] was 2.5 h and the half-life [12] was 1.9 h.

Compound O=C(O)[C@H]1C2CCC(CC2)[C@@H]1Nc1nc(-c2c[nH]c3ncc(F)cc23)nc2ccoc12 has a CC50 at 120 h [1] of 6.2 µM.

O=C(O)[C@H]1C2CCC(CC2)[C@@H]1Nc1nc(-c2c[nH]c3ncc(F)cc23)nc2cc(C(F)F)sc12 gave a CC50 at 120 h [1] of 3.3 µM.

Compound O=C(O)[C@H]1C2CCC(CC2)[C@@H]1Nc1nc(-c2c[nH]c3ncc(F)cc23)nc2cccnc12 has a CC50 at 120 h [1] of 7 µM.

Compound O=C(O)[C@H]1C2CCC(CC2)[C@@H]1Nc1nc(-c2c[nH]c3ncc(F)cc23)nc2nccnc12 has a CC50 at 120 h [1] of 46 µM.

Work on Cc1cnc2c(N[C@H]3C4CCC(CC4)[C@@H]3C(=O)O)nc(-c3c[nH]c4ncc(F)cc34)nc2c1 yielded a CC50 at 120 h [1] of 4.9 µM.

O=C(O)[C@H]1C2CCC(CC2)[C@@H]1Nc1nc(-c2n[nH]c3ncc(F)cc23)nc2ccsc12 showed a half-life at 1 µM [3] of 1.28 h, a half-life at 1 µM [5] of 0.683 h and a half-life at 1 µM [6] of 1.22 h. For the same compound, the CC50 at 120 h [1] was 0.2 µM.

O=C(O)[C@H]1C2CCC(CC2)[C@@H]1Nc1nc(-c2c[nH]c3ncc(F)cc23)nc2cscc12 gave a Vd [13] of 5.7 L/kg, a half-life [14] of 1.3 h and a Cmax [15] of 29.2 nM. It also gave a bioavailability [16] of 10%, a clearance [17] of 73.7 mL/min/kg and an AUC [18] of 0.252 µM·h. For the same compound, the Tmax [19] was 0.33 h, the CC50 at 120 h [1] was > 50 µM and the AUC [20] was 0.0488 µM·h.

For O=C(O)[C@H]1C2CCC(CC2)[C@@H]1Nc1nc(-c2c[nH]c3ncc(F)cc23)nc2c1S(=O)(=O)CC2, the CC50 at 120 h [1] was > 50 µM.

For O=C(O)[C@H]1C2CCC(CC2)[C@@H]1Nc1nc(-c2c[nH]c3ncc(F)cc23)nc2c1CCCC2, the CC50 at 120 h [1] was > 50 µM.

With O=C(O)[C@H]1C2CCC(CC2)[C@@H]1Nc1nc(-c2c[nH]c3ncc(F)cc23)nc2ccsc12 the Vd [13] was 2.4 L/kg, the half-life at 1 µM [3] was 0.828 h and the half-life at 1 µM [5] was 0.808 h. It also gave a half-life at 1 µM [6] of 0.87 h, a half-life [14] of 2 h and a Cmax [15] of 172 nM. The bioavailability [16] was 37%, the clearance [17] was 18.9 mL/min/kg and the AUC [18] was 1.01 µM·h. It also gave a Tmax [19] of 0.4 h, a CC50 at 120 h [1] of 1.5 µM and an AUC [20] of 0.69 µM·h.

O=C(O)[C@H]1C2CCC(CC2)[C@@H]1Nc1nc(-c2c[nH]c3ncc(F)cc23)nc2scnc12 gave a CC50 at 120 h [1] of 1.5 µM.

In the case of O=C(O)[C@H]1C2CCC(CC2)[C@@H]1Nc1nc(-c2c[nH]c3ncc(F)cc23)nc2c1CSC2, the CC50 at 120 h [1] is reported as 4.4 µM.

N#Cc1cn([C@H]2C3CCC(CC3)[C@@H]2C(=O)O)c2nc(-c3c[nH]c4ncc(F)cc34)ncc12 gave a CC50 at 120 h [1] of 5.4 µM.

Compound Cn1cc(F)c2c(N[C@H]3C4CCC(CC4)[C@@H]3C(=O)O)nc(-c3c[nH]c4ncc(F)cc34)nc21 has a CC50 at 120 h [1] of 0.6 µM.

Work on O=C(O)[C@H]1C2CCC(CC2)[C@@H]1Nc1nc(-n2ccc3ncc(F)cc32)ncc1F yielded a CC50 at 120 h [1] of 1.1 µM.

For O=C(O)[C@H]1C2CCC(CC2)[C@@H]1Nc1nc(-c2n[nH]c3ncc(F)cc23)nc2c1SCC2, the AUC [2] was 152 µM·h, the half-life at 1 µM [3] was > 2.42 h and the AUC [4] was 28.7 µM·h. For the same compound, the half-life at 1 µM [5] was 1.71 h, the half-life at 1 µM [6] was > 2.42 h and the Vd [7] was 0.2 L/kg. The Cmax [8] was 32600 nM, the CC50 at 120 h [1] was 4.9 µM and the clearance [9] was 1.3 mL/min/kg. The bioavailability [10] was 57%, the Tmax [11] was 0.67 h and the half-life [12] was 3 h.

With Cc1cccc2nc(-c3c[nH]c4ncc(F)cc34)nc(N[C@H]3C4CCC(CC4)[C@@H]3C(=O)O)c12 the CC50 at 120 h [1] was 4.7 µM.

Compound O=C(O)[C@H]1C2CCC(CC2)[C@@H]1Nc1nc(-c2n[nH]c3ncc(F)cc23)nc2sccc12 has a half-life at 1 µM [3] of 1.18 h, a half-life at 1 µM [5] of 0.55 h and a half-life at 1 µM [6] of 1.08 h. It also gave a CC50 at 120 h [1] of 2.7 µM.

O=C(O)[C@H]1C2CCC(CC2)[C@@H]1Nc1nc(-c2c[nH]c3ncc(F)cc23)nc2sccc12 gave a half-life at 1 µM [3] of 1.74 h, a half-life at 1 µM [5] of 1.02 h and a half-life at 1 µM [6] of 1.52 h. For the same compound, the Cmax [15] was 509 nM, the Tmax [19] was 0.83 h and the CC50 at 120 h [1] was 0.6 µM. It also gave an AUC [20] of 1.35 µM·h.

For O=C(O)[C@H]1C2CCC(CC2)[C@@H]1N1CCOc2cnc(-c3c[nH]c4ncc(F)cc34)nc21, the CC50 at 120 h [1] was > 50 µM.

O=C(O)[C@H]1C2CCC(CC2)[C@@H]1n1cnc2cnc(-c3c[nH]c4ncc(F)cc34)nc21 gave a CC50 at 120 h [1] of 21.7 µM.

For O=C(O)[C@H]1C2CCC(CC2)[C@@H]1Nc1nc(-c2c[nH]c3ncc(F)cc23)nc2c1CCS2, the CC50 at 120 h [1] was 5.6 µM.

With O=C(O)[C@H]1C2CCC(CC2)[C@@H]1Nc1nc(-c2c[nH]c3ncc(F)cc23)nc2c1SCC2 the AUC [2] was 19.5 µM·h, the half-life at 1 µM [3] was 1.66 h and the AUC [4] was 2.79 µM·h. It also gave a half-life at 1 µM [5] of 0.855 h, a half-life at 1 µM [6] of 1.92 h and a Vd [7] of 2.3 L/kg. For the same compound, the Cmax [8] was 15000 nM, the CC50 at 120 h [1] was 4.5 µM and the clearance [9] was 13.8 mL/min/kg. The bioavailability [10] was 71%, the Tmax [11] was 0.25 h and the half-life [12] was 2.3 h.
